Screening data (PubChem)
In the library only some 1.5% were active in any assay of this set; here they are far more common.
m-calpain inh = inhibitors of pig calpain II, primary screen, biochemical, fluorogenic peptide substrate, 1536-well. purified calpain II, 30 min. inhibition, % at 16 µM. 220,000 tested, 0.37% active. AID 1236, 2008;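 active = inhibition above about 50%, limit read from the data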
Pf gametocyte = late stage P. falciparum gametocyte viability inhibitors, primary screen, ATP luminescence, HTS; 150,000 tested, 0.065% active; inhibition, % at 10.9 µM; P. falciparum stage V gametocytes, 24 h;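 active = inhibition above the mean plus 3 SD of compounds within the control limits, set per campaign, cut at about 38% in these data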
MDM2 E3 inh = MDM2-luciferase reporter signal enhancers, primary screen, MDM2 E3 ligase inhibitor project, cell-based, luminescence, 1536-well | 210,000 tested, 0.11% active | cell-based MDM2 ubiquitination luciferase reporter, 2 h; 0 = plate control, 100 = twice control, blank-subtracted | signal enhancement, % at 5 µM | E3 ubiquitin-protein ligase Mdm2 (Homo sapiens), Q00987;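 active = signal enhancement of 30% or more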;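 also: luminescence tracks abundance of the self-degrading MDM2-luciferase fusion protein; higher signal means inhibition of MDM2 E3 ligase activity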
Target sequence (Q00987 whole entry, looked up, the tested form may be a part): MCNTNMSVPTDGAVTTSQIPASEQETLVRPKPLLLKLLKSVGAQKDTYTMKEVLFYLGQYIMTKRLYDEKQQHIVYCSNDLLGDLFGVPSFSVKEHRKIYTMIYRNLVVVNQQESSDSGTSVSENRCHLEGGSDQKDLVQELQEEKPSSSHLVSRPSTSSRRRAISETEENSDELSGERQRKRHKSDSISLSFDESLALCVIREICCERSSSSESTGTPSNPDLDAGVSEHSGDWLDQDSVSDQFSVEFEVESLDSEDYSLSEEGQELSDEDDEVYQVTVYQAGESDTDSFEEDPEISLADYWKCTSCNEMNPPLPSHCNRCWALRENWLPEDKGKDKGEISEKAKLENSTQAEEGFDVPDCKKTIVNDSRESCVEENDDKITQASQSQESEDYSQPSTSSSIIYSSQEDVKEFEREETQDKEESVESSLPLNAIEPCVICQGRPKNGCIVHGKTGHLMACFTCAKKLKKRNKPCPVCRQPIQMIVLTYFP
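Assay system: stable mammalian line carrying autodegrading MDM2–luciferase fusion reporter; amount: 2000 cells seeded into each well; buffer or medium: DMEM; benchmarks: plate control and blank wells; signal: luciferase luminescence; timing: 2 h compound exposure at 37 °C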
Wee1 degr inh = Wee1 degradation inhibitors, primary screen, cell-based, HeLa, Wee1K328M-luciferase, luminescence | Wee1-like protein kinase (Homo sapiens), P30291 | HeLa Luc-Wee1K328M stability; 100% = proteasome inhibitor MG132 effect | reporter increase, % at 5 µM | 220,000 tested, 1.2% active;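 active = activation above the mean of all tested compounds plus 3 SD, set per screening run, cut at about 8.8% in these data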;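 also: cells exposed to compound for 20 h before luminescence read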
Hsp70 act = Hsp70 transcriptional activators, primary screen, cell-based, HeLa, Hsp70 promoter luciferase, luminescence, 10 µM | HeLa Hsp70 promoter luciferase reporter; scaled: vehicle 0, proteasome-inhibitor control 100% | activation, % at 10 µM | 200,000 tested, 0.04% active | AID 1203, 2008;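 active = activation above the mean across all tested compounds plus 3 SD, cutoff set per campaign, cut at about 5.5% in these data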
Each line names hits and unclear results; the compound was inactive in the other large screens.

Cc1ccc(C)c(N(CC(=O)NC2CCCC2)C(=O)CCCC(=O)Nc2ccccn2)c1	Wee1 degr inh 8.9 (no result: Pf gametocyte)
OCC[C@H]1C[C@H](O)[C@@H](O)[C@@]2(CCCc3ccccc3O2)O1	none (no result: m-calpain inh, MDM2 E3 inh, Wee1 degr inh, Hsp70 act)
Cc1ccc(NC(=O)CN(C)C(=O)CCCN2C(=O)c3ccccc3C2=O)cc1	m-calpain inh 59.8 (no result: Pf gametocyte)
Cn1nnnc1SC(C(=O)Nc1cccc(C(F)(F)F)c1)c1ccccc1 (stereo not given)	m-calpain inh 54.0
CC(=O)Nc1ccc(S(=O)(=O)N2CCN(c3nc4ccccc4n3CC(C)C)CC2)cc1	none (no result: m-calpain inh, MDM2 E3 inh, Wee1 degr inh, Hsp70 act)
CN1CCN(C(=S)c2cn(Cc3ccc(F)cc3)c3ccccc23)CC1	Wee1 degr inh 9.2
COc1ccc(/C=N/NC(=O)CN(C2=NS(=O)(=O)c3ccccc32)c2ccccc2)cc1OC	none
O=C(NCCCN1CCCC1)C1CCN(C(=O)c2cc3sccc3n2Cc2ccc(F)cc2)CC1	none (no result: Pf gametocyte)
COCCCNC(=O)CN(c1cc(C(F)(F)F)ccc1Cl)S(C)(=O)=O	Wee1 degr inh 10.5 (no result: Hsp70 act)
O=C(Nc1cnn(Cc2ccc(F)cc2)c1)C(c1ccccc1)c1ccccc1	m-calpain inh 53
CC(=O)C1=C(c2cccc([N+](=O)[O-])c2)N(C(C)=O)n2c(C)nnc2S1	Wee1 degr inh 10.0
CC(C)N(Cc1nc(-c2ccccc2)no1)C(=O)c1ccc(Cl)cc1	none (no result: Pf gametocyte)
O=c1[nH]c(N/N=C/c2ccccc2)nc2ccccc12	Wee1 degr inh 10
Cn1c(=O)[nH]c(=O)c2[nH]c(N(Cc3ccccc3)Cc3ccccc3)nc21	m-calpain inh 64.5
CC1=C(C(=O)OCc2ccccc2)C(c2ccc(Cl)cc2)NC(=O)N1CCCC(=O)O (stereo not given)	none (no result: m-calpain inh, MDM2 E3 inh, Wee1 degr inh, Hsp70 act)
CC(NC(=O)CCc1nnc(-c2ccccc2)o1)c1ccccc1 (stereo not given)	none
COc1cc(CCCN2CCNC[C@H]2Cc2cccc3ccccc23)cc(OC)c1OC	none (no result: m-calpain inh, MDM2 E3 inh, Wee1 degr inh, Hsp70 act)
CC(C)c1onc(C(=O)Nc2cccnc2Cl)c1[N+](=O)[O-]	m-calpain inh 56
CCOC(=O)c1cc(CC)sc1/N=C/c1c(O)ccc2ccccc12	Wee1 degr inh 9.2
COc1ccccc1CC(=O)Nc1ccc(-c2noc(COc3ccc(Br)cc3)n2)cc1	none
O=C(O)[C@@H]1CCCN1S(=O)(=O)c1cccc2cccnc12	none (no result: m-calpain inh, MDM2 E3 inh, Wee1 degr inh, Hsp70 act)
CC(=O)c1cccc(NC(=O)C(C)OC(=O)CNC(=O)c2ccc(C)s2)c1 (stereo not given)	Wee1 degr inh 9.2 (no result: Pf gametocyte)
O=C(/C=C/c1c(F)cccc1Cl)c1ccc(O)cc1	Wee1 degr inh 10.6 (no result: Hsp70 act)
O=C(CCCN1C(=O)/C(=C/c2ccccc2Cl)SC1=S)NNC(=O)c1ccc(Cl)cc1Cl	m-calpain inh 52 (no result: MDM2 E3 inh, Hsp70 act)
CCN1CCN(c2ncnc3c2cnn3-c2ccc(Cl)cc2)CC1	none (no result: Pf gametocyte, Wee1 degr inh, Hsp70 act)
COc1cccc(OC)c1-c1nn2c(-c3cc(-c4ccccc4)n[nH]3)nnc2s1	m-calpain inh 85
CCOc1ccc(C(=O)NCC2CCN(CC3CCCCC3)CC2)cc1	none (no result: m-calpain inh, MDM2 E3 inh, Wee1 degr inh, Hsp70 act)
O=[N+]([O-])c1cc(/C=N/n2cnnc2)ccc1N1CCCC1	m-calpain inh 62
Cc1cccc(OCCCC(=O)N2CCCCCC2)c1C	none (no result: m-calpain inh, MDM2 E3 inh, Wee1 degr inh, Hsp70 act)
O=S(=O)(c1cccc2nsnc12)N1CCN(C/C=C\c2ccccc2)CC1	none
O=C(Nc1cccc(C(F)(F)F)c1)C(SCCO)c1ccccc1 (stereo not given)	none
O=C(COc1ccc(F)cc1)NN1C(=O)CSC1=S	m-calpain inh 51.6
COc1ccc(OC)c(N2CC(O)=C(c3nc4ccccc4s3)C2=N)c1	none (no result: Pf gametocyte)
c1csc(-c2noc(CN3CCN4CCCC4C3)n2)c1 (stereo not given)	none
COCCCNC(=S)Nc1cccc2ncccc12	Wee1 degr inh 9.2
COCCNc1cnn(-c2ccccc2)c(=O)c1Cl	none (no result: m-calpain inh, MDM2 E3 inh, Wee1 degr inh, Hsp70 act)
CC(=O)/C=C/n1c(=S)oc2ccccc21	MDM2 E3 inh 51.3
CCn1c(=O)c2sccc2n(Cc2cc(C(=O)OC)ccc2OC)c1=O	none (no result: m-calpain inh, MDM2 E3 inh, Wee1 degr inh, Hsp70 act)
Cc1cc(C)c2nc(C)cc(Nc3ccc(C(=O)N(C)C)cc3)c2c1	none (no result: Pf gametocyte, Hsp70 act)
COc1ccc(/C=N/NC(=O)CCn2cnc(-c3ccccc3)c2-c2ccccc2)cc1OC	Wee1 degr inh 11
Cc1cccc(Oc2nc3ccccn3c(=O)c2/C=C(\C#N)C(=O)NC2CCS(=O)(=O)C2)c1 (stereo not given)	Wee1 degr inh 10
Cc1ccnc(NC(=O)Nc2ccc(Br)cc2Cl)c1	Wee1 degr inh 9.5
COc1cc(/C=C2\SC(N)=NC2=O)ccc1OCC(=O)Nc1ccc(C)cc1	Wee1 degr inh 8.9
Oc1ccccc1/C=C/c1noc(-c2ccccc2O)n1	Wee1 degr inh 9.2
Cc1onc(C(=O)Nc2cccnc2Cl)c1[N+](=O)[O-]	none
CN1CCN(CCCNc2c(C=O)c(=O)[nH]c3ccccc23)CC1	none (no result: m-calpain inh, MDM2 E3 inh, Wee1 degr inh, Hsp70 act)
O=C(NCCCN1CCCC1=O)c1cc(-c2ccc3c(c2)OCO3)nc2ccccc12	none
N/C(=N\OC(=O)c1ccco1)c1ccccc1	none (no result: Pf gametocyte)
Cc1cccc(Nc2ncccc2C(=O)NCc2cccs2)c1C	m-calpain inh 54
Cc1c2n(c3ccccc13)CCN(C)C2	none (no result: m-calpain inh, MDM2 E3 inh, Wee1 degr inh, Hsp70 act)
CC(CNC(=O)c1ccccc1Cl)c1ccccc1 (stereo not given)	none (no result: m-calpain inh, MDM2 E3 inh, Wee1 degr inh, Hsp70 act)
COC(=O)/C(C#N)=C/c1c(Oc2cccc(C)c2)nc2ccccn2c1=O	none (no result: Hsp70 act)
O=C(NCCC1=CCCCC1)c1ccc2c(c1)N(Cc1ccccc1)C(=O)CS2	m-calpain inh 60 (no result: Pf gametocyte)
Cc1ccc(NC(=O)c2noc(C(C)C)c2[N+](=O)[O-])cc1	m-calpain inh 58
CC(C)CC(=O)/C=C/n1c(=S)oc2ccccc21	MDM2 E3 inh 58.3
O=C1NCCN1C(=O)c1cccc(Cl)c1	Wee1 degr inh 12
Cn1c(=O)c(=O)n(C)c2cc(S(=O)(=O)N3CCOCC3)ccc21	Wee1 degr inh 12.4
NC(=O)COc1ccc(-n2cnnn2)cc1	none (no result: Pf gametocyte)
CCCCNC(=O)CSc1nnc(Cc2ccccc2)n1CC	none (no result: Pf gametocyte)
CCc1ccc(-c2cc(C(=O)NN3CCOCC3)c3ccccc3n2)cc1	Wee1 degr inh 27.6
COc1ccc(CCNC(=O)CCCCCNc2nc(=S)[nH]c3ccccc23)cc1OC	Wee1 degr inh 10
COc1cc(/C=N/NC(=O)COc2ccc(-n3cnnn3)cc2)ccc1OCC(N)=O	Wee1 degr inh 9.2 (no result: Hsp70 act)
Cc1ccc(Nc2ncccc2C(=O)NCc2cccs2)c(C)c1	none
CCC(CO)[n+]1c(C)cc(/C=C2\Sc3ccccc3N2Cc2ccccc2)cc1C (stereo not given)	none
COc1ccccc1OCC(=O)NNC(=O)Nc1ccccc1	none (no result: m-calpain inh, MDM2 E3 inh, Wee1 degr inh, Hsp70 act)
